Source: ChEMBL document CHEMBL4627290, “Synthesis and biological evaluation of chepraecoxin A derivatives as α-glucosidase inhibitors” (Bioorg Med Chem Lett, 2020)

Columns and labels:
[1] = Inhibition of alpha-glucosidase (unknown origin) at 500 uM relative to control; settings: Homo sapiens
Method in brief: (§1)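 Single-point screen at 500 μM inhibitor, with acarbose as positive control. Derivatives exceeding 50% inhibition were taken on to a dose-response series at several concentrations to derive IC50. Values are mean ± SD, n = 3.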

[2] = Inhibition of alpha-glucosidase (unknown origin); design: species or system Homo sapiens; method in brief: as §1
[3] = Potency index, ratio of chepraecoxinA IC50 to test compound IC50 for inhibition of alpha-glucosidase (unknown origin); settings: Homo sapiens
[4] = Non-competitve inhibition of alpha-glucosidase (unknown origin) by Dixon-plot analysis; design: species or system Homo sapiens
Method in brief: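 Kinetic study run at varied substrate concentrations. Inhibition type was assigned from a Lineweaver-Burk plot (Vm and Km compared), and the inhibition constant Ki was read from a Dixon plot.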

SMILES | inhibition [1] | IC50 [2] | Ratio IC50 [3] | Ki [4]
CCCCCCCCCCCCCCCCCC(=O)O[C@H]1CC[C@@](C)(C(=O)O)[C@H]2CC[C@@]34C[C@H](CC[C@H]3[C@]12C)[C@@H](C)C4 | 94.2% | 32 µM | – | –
CCCCCCCC(=O)O[C@H]1CC[C@@](C)(C(=O)O)[C@H]2CC[C@@]34C[C@H](CC[C@H]3[C@]12C)[C@@H](C)C4 | 95.5% | 22.8 µM | – | –
CC(=O)O[C@H]1CC[C@@](C)(C(=O)O)[C@H]2CC[C@@]34C[C@H](CC[C@H]3[C@]12C)[C@@](O)(CO)C4 | 7.5% | – | – | –
C=C1[C@H]2CC[C@@H]3[C@@](CC[C@H]4[C@@]3(C)[C@@H](OC(C)=O)CC[C@@]4(C)C(=O)O)(C2)[C@H]1O | 22.1% | – | – | –
C=C1C[C@@]23CC[C@H]4[C@](C)([C@@H]2CC[C@H]1C3)[C@@H](O)CC[C@@]4(C)C(=O)O | 52% | 538 µM | – | –
CC(=O)O[C@H]1CC[C@@](C)(C(=O)O)[C@H]2CC[C@]34CC(=O)[C@@H](CC[C@H]3[C@]12C)C4 | 78.8% | 262 µM | – | –
C=C1C[C@@]23CC[C@H]4[C@@](C)([C@@H](OC(C)=O)CC[C@@]4(C)C(=O)O)[C@@H]2CC[C@H]1C3 | 95% | 274 µM | – | –
C[C@H]1O[C@H](O[C@H]2[C@H](O)[C@@H](O)[C@@H](O[C@H]3[C@H](O)[C@@H](O)C(O)O[C@@H]3CO)O[C@@H]2CO)[C@H](O)[C@@H](O)[C@@H]1N[C@H]1C=C(CO)[C@@H](O)[C@H](O)[C@H]1O (stereo not given in full) [ACARBOSE] | 79.8% | 130 µM | – | –
C=C1C(=O)[C@@]23CC[C@H]4[C@@](C)([C@@H](OC(C)=O)CC[C@@]4(C)C(=O)O)[C@@H]2CC[C@H]1C3 | 18.6% | – | – | –
C[C@H]1C[C@@]23CC[C@H]4[C@@](C)([C@@H](OC(=O)/C=C/c5ccccc5)CC[C@@]4(C)C(=O)O)[C@@H]2CC[C@H]1C3 | – | 17.1 µM | 17 | –
CC(=O)O[C@H]1CC[C@@](C)(C(=O)O)[C@H]2CC[C@@]34C[C@H](CC[C@H]3[C@]12C)[C@@]1(CO1)C4 | 9.6% | – | – | –
C=C1C[C@@]23CC[C@H]4[C@@](C)([C@@H](OC(C)=O)CC[C@@]4(C)C(=O)OC)[C@@H]2CC[C@H]1C3 | 45.4% | – | – | –

Further lines, results first:

inhibition [1] | IC50 [2] | Ratio IC50 [3] | Ki [4] | SMILES
17.3% | – | – | – | C[C@H]1C[C@@]23CC[C@H]4[C@](C)([C@@H]2CC[C@H]1C3)[C@@H](O)CC[C@@]4(C)C(=O)O
77.2% | 330 µM | – | – | C=C1C[C@@]23CC[C@H]4[C@@](C)(/C(=N/O)CC[C@@]4(C)C(=O)O)[C@@H]2CC[C@H]1C3
98.4% | 146 µM | 2 | – | CC(=O)O[C@H]1CC[C@@](C)(C(=O)O)[C@H]2CC[C@@]34C[C@H](CC[C@H]3[C@]12C)[C@@H](C)C4
13.2% | – | – | – | C[C@H]1C[C@@]23CC[C@H]4[C@@](C)(C(=O)CC[C@@]4(C)C(=O)O)[C@@H]2CC[C@H]1C3
– | 45.4 µM | – | – | C[C@H]1C[C@@]23CC[C@H]4[C@@](C)([C@@H](OC(=O)c5ccccc5)CC[C@@]4(C)C(=O)O)[C@@H]2CC[C@H]1C3
11.4% | – | – | – | COC(=O)[C@]1(C)CC[C@H](OC(C)=O)[C@@]2(C)[C@@H]3CC[C@H]4C[C@@]3(CC[C@@H]21)C[C@@H]4C
– | 16.1 µM | 17 | 19.4 µM | C[C@H]1C[C@@]23CC[C@H]4[C@@](C)([C@@H](OC(=O)C5CCCCC5)CC[C@@]4(C)C(=O)O)[C@@H]2CC[C@H]1C3
93% | 71.4 µM | – | – | C[C@H]1C[C@@]23CC[C@H]4[C@@](C)([C@@H](OC(=O)c5cccnc5)CC[C@@]4(C)C(=O)O)[C@@H]2CC[C@H]1C3
17.8% | – | – | – | C[C@H]1C[C@@]23CC[C@H]4[C@@](C)([C@@H](OC(=O)CCC(=O)O)CC[C@@]4(C)C(=O)O)[C@@H]2CC[C@H]1C3
19.4% | – | – | – | C=C1C[C@@]23CC[C@H]4[C@@](C)(C(=O)CC[C@@]4(C)C(=O)O)[C@@H]2CC[C@H]1C3
98% | 48.4 µM | – | – | CCCC(=O)O[C@H]1CC[C@@](C)(C(=O)O)[C@H]2CC[C@@]34C[C@H](CC[C@H]3[C@]12C)[C@@H](C)C4
91.8% | 16.9 µM | 17 | – | CCCCC/C=C/C(=O)O[C@H]1CC[C@@](C)(C(=O)O)[C@H]2CC[C@@]34C[C@H](CC[C@H]3[C@]12C)[C@@H](C)C4
